Laboratory results reported in ChEMBL document CHEMBL1122233, “Antihypertensive 9-substituted 1-oxa-4,9-diazaspiro[5.5]undecan-3-ones” (J Med Chem, 1983).
Blank lines part the entries; values can stand above or below the compound they belong to. Active and inactive are the calls of the source. The rule behind the calls is not given here.

Key:
Rattus norvegicus [1] = experiment: Percentage fall in systolic blood pressure after 4 hr at 25 mg/kg given perorally; type: functional, Artery; details: route oral
Procedure, shortened: (§1)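 Male Okamoto-Aoki spontaneously hypertensive rats, trained, in groups of four matched for mean systolic pressure; five treated groups and one vehicle control run concurrently. Oral dosing in water (solution or suspension, 0.1 mL/10 g) on two consecutive mornings. On day 2, rats were restrained at 30.0 ± 1.0 °C and tail-cuff systolic pressure recorded at 1–4 h; percent fall versus control, 1-tail t test, p ≤ 0.05.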

Rattus norvegicus [2] = experiment: Percentage fall in systolic blood pressure after 1 hr at 6.25 mg/kg given perorally; type: functional, Artery; details: route oral
Procedure, shortened: (§2)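 Male Okamoto-Aoki SHR, four per group, with a concurrent vehicle control group. Oral dosing in water (0.1 mL/10 g) on two consecutive mornings. After the day-2 dose, rats were restrained in a 30 °C chamber. Tail-cuff systolic pressure was taken at 1-4 h from four traces per rat. Result is % decrease versus control mean, by 1-tailed t test, p ≤ 0.05.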

Rattus norvegicus [3] = experiment: Percentage fall in systolic blood pressure after 2 hr at 25 mg/kg given perorally; type: functional, Artery; details: route oral; procedure, shortened: as §1
Rattus norvegicus [4] = experiment: Percentage fall in systolic blood pressure after 2 hr at 6.25 mg/kg given perorally; type: functional, Artery; details: route oral; procedure, shortened: as §1
Rattus norvegicus [5] = experiment: Percentage fall in systolic blood pressure after 4 hr at 6.25 mg/kg given perorally; type: functional, organism-based; parameters: dose 6.25 mg/kg; details: Artery; procedure, shortened: as §1
Rattus norvegicus [6] = experiment: Percentage fall in systolic blood pressure after 1 hr at 25 mg/kg given perorally; type: functional, Artery; details: route oral; procedure, shortened: as §1
Rattus norvegicus [7] = experiment: Percentage fall in systolic blood pressure after 3 hr at 6.25 mg/kg given perorally; type: functional, Artery; details: route oral; procedure, shortened: as §1
Rattus norvegicus [8] = experiment: Percentage fall in systolic blood pressure after 3 hr at 25 mg/kg given perorally; type: functional, Artery; details: route oral; procedure, shortened: as §1
Rattus norvegicus [9] = experiment: Percentage fall in systolic blood pressure after 4 hours at 12.5 mg/kg given perorally; type: functional, organism-based; parameters: dose 12.5 mg/kg; details: Artery; procedure, shortened: as §2
Rattus norvegicus [10] = experiment: Percentage fall in systolic blood pressure after 3 hours at 50 mg/kg given perorally; type: functional, Artery; details: route oral; procedure, shortened: as §2
Rattus norvegicus [11] = experiment: Percentage fall in systolic blood pressure after 3 hours at 12.5 mg/kg given perorally; type: functional, organism-based; parameters: dose 12.5 mg/kg; details: Artery; procedure, shortened: as §2
Rattus norvegicus [12] = experiment: Percentage fall in systolic blood pressure after 2 hours at 50 mg/kg given perorally; type: functional, Artery; details: route oral; procedure, shortened: as §2
Rattus norvegicus [13] = experiment: Percentage fall in systolic blood pressure after 2 hours at 12.5 mg/kg given perorally; type: functional, organism-based; parameters: dose 12.5 mg/kg; details: Artery; procedure, shortened: as §2
Rattus norvegicus [14] = experiment: (§3) Percentage fall in systolic blood pressure after 1 hr at 12.5 mg/kg given perorally; type: functional, Artery; details: route oral; procedure, shortened: as §2
Rattus norvegicus [15] = experiment: Percentage fall in systolic blood pressure after 1 hr at 50 mg/kg given perorally; type: functional, Artery; details: route oral; procedure, shortened: as §2
Rattus norvegicus [16] = experiment: Percentage fall in systolic blood pressure after 4 hours at 50 mg/kg given perorally; type: functional, Artery; details: route oral; procedure, shortened: as §2
Rattus norvegicus [17] = experiment: Percentage fall in systolic blood pressure after 2 hr at 12.5 mg/kg given perorally; type: functional, organism-based; parameters: dose 12.5 mg/kg; details: Artery; procedure, shortened: as §1
Rattus norvegicus [18] = experiment: Percentage fall in systolic blood pressure after 4 hr at 12.5 mg/kg given perorally; type: functional, organism-based; parameters: dose 12.5 mg/kg; details: Artery; procedure, shortened: as §1
[19] = target: T1, Adrenergic receptor alpha-1 (Rattus norvegicus, UniProt P15823+P23944+P43140); experiment: Affinity for alpha-1 adrenoceptor of rat cerebral cortex was determined by ligand binding using [3H]prazosin.; type: tissue-based
T1 sequence (P15823 whole entry): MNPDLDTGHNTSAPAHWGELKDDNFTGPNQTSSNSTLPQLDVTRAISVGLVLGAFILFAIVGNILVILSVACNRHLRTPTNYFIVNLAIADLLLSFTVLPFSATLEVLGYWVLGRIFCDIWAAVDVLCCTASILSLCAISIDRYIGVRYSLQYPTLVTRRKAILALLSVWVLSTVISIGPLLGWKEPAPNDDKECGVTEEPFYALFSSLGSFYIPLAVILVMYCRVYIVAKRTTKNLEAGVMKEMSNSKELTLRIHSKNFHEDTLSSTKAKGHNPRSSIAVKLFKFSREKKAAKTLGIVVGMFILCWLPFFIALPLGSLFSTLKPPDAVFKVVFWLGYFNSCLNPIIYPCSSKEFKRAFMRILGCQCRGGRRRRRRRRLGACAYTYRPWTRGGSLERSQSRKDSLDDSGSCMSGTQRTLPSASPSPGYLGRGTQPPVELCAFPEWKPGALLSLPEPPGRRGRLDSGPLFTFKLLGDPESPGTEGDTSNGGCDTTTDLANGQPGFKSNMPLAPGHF
T1 sequence (P23944 whole entry): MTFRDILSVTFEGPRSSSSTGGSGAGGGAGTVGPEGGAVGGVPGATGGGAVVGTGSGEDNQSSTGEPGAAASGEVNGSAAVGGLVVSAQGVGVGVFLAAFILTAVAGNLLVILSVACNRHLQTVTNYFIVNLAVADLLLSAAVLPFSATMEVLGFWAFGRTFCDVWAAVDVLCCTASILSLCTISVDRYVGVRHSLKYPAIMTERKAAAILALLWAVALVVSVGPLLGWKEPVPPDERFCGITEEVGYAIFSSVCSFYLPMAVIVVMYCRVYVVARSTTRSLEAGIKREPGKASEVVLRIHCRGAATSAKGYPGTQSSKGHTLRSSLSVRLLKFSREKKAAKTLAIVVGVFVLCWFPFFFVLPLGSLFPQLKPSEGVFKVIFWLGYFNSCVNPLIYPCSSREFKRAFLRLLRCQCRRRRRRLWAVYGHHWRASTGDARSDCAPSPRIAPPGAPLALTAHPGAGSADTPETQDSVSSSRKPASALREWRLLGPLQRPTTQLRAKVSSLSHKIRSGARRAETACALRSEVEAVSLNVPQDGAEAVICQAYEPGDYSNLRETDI
T1 sequence (P43140 whole entry): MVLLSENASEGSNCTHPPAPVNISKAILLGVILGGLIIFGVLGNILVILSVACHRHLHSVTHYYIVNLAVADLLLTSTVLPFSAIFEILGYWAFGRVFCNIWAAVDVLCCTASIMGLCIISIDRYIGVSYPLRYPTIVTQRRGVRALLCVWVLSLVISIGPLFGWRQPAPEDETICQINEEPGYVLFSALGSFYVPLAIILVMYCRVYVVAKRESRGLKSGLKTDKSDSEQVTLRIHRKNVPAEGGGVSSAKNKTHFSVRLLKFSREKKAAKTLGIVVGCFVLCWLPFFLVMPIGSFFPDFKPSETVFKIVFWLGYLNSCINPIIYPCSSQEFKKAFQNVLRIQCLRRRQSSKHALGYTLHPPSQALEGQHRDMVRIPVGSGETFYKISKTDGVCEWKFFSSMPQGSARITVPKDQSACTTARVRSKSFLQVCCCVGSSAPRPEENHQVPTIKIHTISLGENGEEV
Procedure, shortened: (§4)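 Washed rat cerebral cortex membranes (homogenised in 50 mM Tris-HCl pH 7.8, pelleted at 48000g, washed 3 times) at 2.5 mg/mL protein. […] Ice-cold buffer stop, then filtration. Nonspecific binding defined with 200 μmol norepinephrine. KI from IC50 by Cheng-Prusoff, given as negative log.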

Rattus norvegicus [20] = experiment: Percentage fall in systolic blood pressure after 3 hr at 12.5 mg/kg given perorally; type: functional, organism-based; parameters: dose 12.5 mg/kg; details: Artery; procedure, shortened: as §1
Rattus norvegicus [21] = experiment: as §3; type: functional, organism-based; parameters: dose 12.5 mg/kg; details: Artery; procedure, shortened: as §1
[22] = target: T2, Adrenergic receptor alpha-2 (Rattus norvegicus, UniProt P22086+P19328+P22909); experiment: Affinity for alpha-2 adrenergic receptor of rat cerebral cortex was determined by ligand binding using [3H]yohimbine.; type: tissue-based; procedure, shortened: as §4
T2 sequence (P22086 whole entry): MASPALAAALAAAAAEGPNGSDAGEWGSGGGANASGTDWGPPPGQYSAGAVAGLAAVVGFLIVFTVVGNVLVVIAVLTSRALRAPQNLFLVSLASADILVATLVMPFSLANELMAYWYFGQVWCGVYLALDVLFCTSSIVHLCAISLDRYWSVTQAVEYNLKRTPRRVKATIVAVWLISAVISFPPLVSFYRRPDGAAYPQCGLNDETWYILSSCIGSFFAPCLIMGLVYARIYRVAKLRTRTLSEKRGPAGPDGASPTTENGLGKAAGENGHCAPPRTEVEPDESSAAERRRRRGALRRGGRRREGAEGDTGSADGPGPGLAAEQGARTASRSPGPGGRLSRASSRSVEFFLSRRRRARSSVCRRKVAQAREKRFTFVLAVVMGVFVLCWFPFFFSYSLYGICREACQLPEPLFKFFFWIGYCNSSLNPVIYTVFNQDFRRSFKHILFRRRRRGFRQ
T2 sequence (P19328 whole entry): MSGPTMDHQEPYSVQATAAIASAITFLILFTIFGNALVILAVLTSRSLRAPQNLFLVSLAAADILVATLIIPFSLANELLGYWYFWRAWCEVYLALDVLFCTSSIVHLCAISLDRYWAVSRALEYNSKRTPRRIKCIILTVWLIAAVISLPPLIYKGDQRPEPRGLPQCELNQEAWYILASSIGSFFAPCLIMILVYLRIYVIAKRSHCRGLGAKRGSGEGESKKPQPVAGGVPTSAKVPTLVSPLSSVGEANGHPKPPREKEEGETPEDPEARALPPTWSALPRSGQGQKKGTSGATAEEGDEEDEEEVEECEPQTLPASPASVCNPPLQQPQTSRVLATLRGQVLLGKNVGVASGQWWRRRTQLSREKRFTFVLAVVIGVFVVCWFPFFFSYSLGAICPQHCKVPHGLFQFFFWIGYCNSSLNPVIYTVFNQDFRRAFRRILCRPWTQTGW
T2 sequence (P22909 whole entry): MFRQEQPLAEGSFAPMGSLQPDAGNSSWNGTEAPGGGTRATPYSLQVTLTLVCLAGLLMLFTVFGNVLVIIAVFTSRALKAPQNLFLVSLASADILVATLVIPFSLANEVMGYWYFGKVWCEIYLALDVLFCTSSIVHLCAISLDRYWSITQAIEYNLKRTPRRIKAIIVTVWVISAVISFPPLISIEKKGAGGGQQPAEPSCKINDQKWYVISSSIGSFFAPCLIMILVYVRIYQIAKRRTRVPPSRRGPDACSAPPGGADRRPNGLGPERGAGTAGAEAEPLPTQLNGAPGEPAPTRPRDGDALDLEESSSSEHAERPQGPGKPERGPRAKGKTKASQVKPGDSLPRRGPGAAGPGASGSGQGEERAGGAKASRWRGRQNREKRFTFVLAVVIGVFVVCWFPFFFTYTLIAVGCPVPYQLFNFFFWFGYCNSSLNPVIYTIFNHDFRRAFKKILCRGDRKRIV

SMILES: O=C1COC2(CCN(CC3COc4ccccc4O3)CC2)CN1 (stereo unspecified)
Decrease in SBP (Rattus norvegicus [1]): 38% | Decrease in SBP (Rattus norvegicus [2]): 38% | Decrease in SBP (Rattus norvegicus [3]): 49% | Decrease in SBP (Rattus norvegicus [4]): 36% | Decrease in SBP (Rattus norvegicus [5]): Not significant | Decrease in SBP (Rattus norvegicus [6]): 53% | Decrease in SBP (Rattus norvegicus [7]): 21% | Decrease in SBP (Rattus norvegicus [8]): 40%

SMILES: O=C1COC2(CCN(CCc3c[nH]c4ccccc34)CC2)CN1c1ccccc1
Decrease in SBP (Rattus norvegicus [9]): Not significant | Decrease in SBP (Rattus norvegicus [10]): 45% | Decrease in SBP (Rattus norvegicus [11]): Not significant | Decrease in SBP (Rattus norvegicus [12]): 59% | Decrease in SBP (Rattus norvegicus [13]): Not significant | Decrease in SBP (Rattus norvegicus [14]): 19% | Decrease in SBP (Rattus norvegicus [15]): 45% | Decrease in SBP (Rattus norvegicus [16]): 40%

-Log Ki [19]: 7.61 | -Log Ki [22]: 4.92
SMILES: O=C(NC1CCN(CCc2c[nH]c3ccccc23)CC1)c1ccccc1 [INDORAMIN]
Decrease in SBP (Rattus norvegicus [1]): 30% | Decrease in SBP (Rattus norvegicus [17]): inactive | Decrease in SBP (Rattus norvegicus [18]): inactive | Decrease in SBP (Rattus norvegicus [3]): 28% | Decrease in SBP (Rattus norvegicus [6]): 27% | Decrease in SBP (Rattus norvegicus [20]): inactive | Decrease in SBP (Rattus norvegicus [21]): inactive | Decrease in SBP (Rattus norvegicus [8]): 34%
